Converted amounts (≈) assume the structure as drawn. The source made the active and inactive calls. The calls are words filed in the database; no cut-off is given here.
Key:
Escherichia coli [1] = assay: Antimicrobial activity against Escherichia coli O157:H7 PT-32 in stationary phase encoding Stx-1 and Stx-2 gene by broth macrodilution assay; assay type: functional
How it was run: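 Overnight MH-broth cultures (stationary phase) were diluted 1:1,000, then 1:200. 1 ml was mixed with 1.0 ml of antibiotic in MH broth, with trimethoprim:sulfamethoxazole at 1:5, and held overnight at 37°C with rotary aeration. MIC judged visually, corresponding to ∼10^7 CFU/ml.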

Escherichia coli [2] = assay: Antimicrobial activity against Escherichia coli C600::H19B in stationary phase encoding Stx-1 gene by broth macrodilution assay
Escherichia coli [3] = assay: Antimicrobial activity against Escherichia coli C600::H19B in logarithmic phase encoding Stx-1 gene by broth macrodilution assay
Escherichia coli [4] = assay: Antimicrobial activity against Escherichia coli O157:H7 PT-40 in stationary phase encoding Stx-2 gene by broth macrodilution assay
Escherichia coli [5] = assay: Antimicrobial activity against Escherichia coli O157:H7 185 encoding stx gene by broth microdilution method; assay type: functional, organism-based
Escherichia coli [6] = assay: microbe, parasite or virus in culture; details: C600::933W
Escherichia coli [7] = assay: Antimicrobial activity against Escherichia coli C600::933W in logarithmic phase encoding Stx-2 gene by broth macrodilution assay; assay type: functional
Escherichia coli [8] = assay: Antimicrobial activity against Escherichia coli O157:H7 PT-40 in logarithmic phase encoding Stx-2 gene by broth macrodilution assay; assay type: functional
Escherichia coli [9] = assay: Antimicrobial activity against Escherichia coli O157:H7 PT-32 in logarithmic phase encoding Stx-1 and Stx-2 gene by broth macrodilution assay

CC1(C)S[C@@H]2[C@H](NC(=O)[C@H](N)c3ccccc3)C(=O)N2[C@H]1C(=O)O [AMPICILLIN]
MIC (Escherichia coli [1]): 4 µg/mL (≈ 11.4 µM) | MIC (Escherichia coli [2]): 8 µg/mL (≈ 22.9 µM) | MIC (Escherichia coli [3]): 4 µg/mL (≈ 11.4 µM) | MIC (Escherichia coli [4]): 8 µg/mL (≈ 22.9 µM) | Activity (Escherichia coli [5]): Active | MIC (Escherichia coli [6]): 8 µg/mL (≈ 22.9 µM)

CO[C@H]1/C=C/O[C@@]2(C)Oc3c(C)c(O)c4c(O)c(c(/C=N/N5CCN(C)CC5)c(O)c4c3C2=O)NC(=O)/C(C)=C\C=C\[C@H](C)[C@H](O)[C@@H](C)[C@@H](O)[C@@H](C)[C@H](OC(C)=O)[C@@H]1C [RIFAMPIN]
MIC (Escherichia coli [1]): 2 µg/mL (≈ 2.43 µM) | MIC (Escherichia coli [2]): 16 µg/mL (≈ 19.4 µM) | MIC (Escherichia coli [3]): 4 µg/mL (≈ 4.86 µM) | MIC (Escherichia coli [7]): 8 µg/mL (≈ 9.72 µM) | MIC (Escherichia coli [8]): 4 µg/mL (≈ 4.86 µM) | MIC (Escherichia coli [4]): 16 µg/mL (≈ 19.4 µM) | MIC (Escherichia coli [9]): 4 µg/mL (≈ 4.86 µM) | MIC (Escherichia coli [6]): 8 µg/mL (≈ 9.72 µM)

CC[C@H]1OC(=O)[C@H](C)[C@@H](O[C@H]2C[C@@](C)(OC)[C@@H](O)[C@H](C)O2)[C@H](C)[C@@H](O[C@@H]2O[C@H](C)C[C@H](N(C)C)[C@H]2O)[C@](C)(O)C[C@@H](C)CN(C)[C@H](C)[C@@H](O)[C@]1(C)O [AZITHROMYCIN]
MIC (Escherichia coli [1]): 2.6 µg/mL (≈ 3.47 µM) | MIC (Escherichia coli [2]): 2 µg/mL (≈ 2.67 µM) | MIC (Escherichia coli [3]): 2 µg/mL (≈ 2.67 µM) | MIC (Escherichia coli [7]): 2 µg/mL (≈ 2.67 µM) | MIC (Escherichia coli [8]): 4 µg/mL (≈ 5.34 µM) | MIC (Escherichia coli [4]): 2.6 µg/mL (≈ 3.47 µM) | MIC (Escherichia coli [9]): 2.6 µg/mL (≈ 3.47 µM) | MIC (Escherichia coli [6]): 2 µg/mL (≈ 2.67 µM)

Cc1cc(NS(=O)(=O)c2ccc(N)cc2)no1 [SULFAMETHOXAZOLE]
MIC (Escherichia coli [1]): 0.13 µg/mL (≈ 0.513 µM) | MIC (Escherichia coli [2]): 0.03 µg/mL (≈ 0.118 µM) | MIC (Escherichia coli [3]): 0.004 µg/mL (≈ 0.0158 µM) | MIC (Escherichia coli [7]): 0.01 µg/mL (≈ 0.0395 µM) | MIC (Escherichia coli [8]): 0.13 µg/mL (≈ 0.513 µM) | MIC (Escherichia coli [4]): 0.13 µg/mL (≈ 0.513 µM) | MIC (Escherichia coli [9]): 0.13 µg/mL (≈ 0.513 µM) | MIC (Escherichia coli [6]): 0.03 µg/mL (≈ 0.118 µM)

C[C@@H]1O[C@@H]1P(=O)(O)O [FOSFOMYCIN]
MIC (Escherichia coli [1]): 16 µg/mL (≈ 116 µM) | MIC (Escherichia coli [2]): 0.5 µg/mL (≈ 3.62 µM) | MIC (Escherichia coli [3]): 2 µg/mL (≈ 14.5 µM) | MIC (Escherichia coli [7]): 2 µg/mL (≈ 14.5 µM) | MIC (Escherichia coli [8]): 16 µg/mL (≈ 116 µM) | MIC (Escherichia coli [4]): 16 µg/mL (≈ 116 µM) | MIC (Escherichia coli [9]): 16 µg/mL (≈ 116 µM) | MIC (Escherichia coli [6]): 2 µg/mL (≈ 14.5 µM)

CO/N=C(\C(=O)N[C@@H]1C(=O)N2C(C(=O)O)=C(CSc3nc(=O)c(O)nn3C)CS[C@H]12)c1csc(N)n1 [CEFTRIAXONE]
MIC (Escherichia coli [1]): 0.03 µg/mL (≈ 0.0541 µM) | MIC (Escherichia coli [2]): 0.06 µg/mL (≈ 0.108 µM) | MIC (Escherichia coli [3]): 0.03 µg/mL (≈ 0.0541 µM) | MIC (Escherichia coli [7]): 0.03 µg/mL (≈ 0.0541 µM) | MIC (Escherichia coli [8]): 0.06 µg/mL (≈ 0.108 µM) | MIC (Escherichia coli [4]): 0.06 µg/mL (≈ 0.108 µM) | MIC (Escherichia coli [9]): 0.03 µg/mL (≈ 0.0541 µM) | MIC (Escherichia coli [6]): 0.03 µg/mL (≈ 0.0541 µM)

C[C@H]1c2cccc(O)c2C(=O)C2=C(O)[C@]3(O)C(=O)C(C(N)=O)=C(O)[C@@H](N(C)C)[C@@H]3[C@@H](O)[C@@H]21.O [DOXYCYCLINE]
MIC (Escherichia coli [1]): 0.5 µg/mL | MIC (Escherichia coli [2]): 0.5 µg/mL | MIC (Escherichia coli [3]): 0.25 µg/mL | MIC (Escherichia coli [7]): 0.5 µg/mL | MIC (Escherichia coli [8]): 1 µg/mL | MIC (Escherichia coli [4]): 1 µg/mL | MIC (Escherichia coli [9]): 1 µg/mL | Activity (Escherichia coli [5]): Active | MIC (Escherichia coli [6]): 1 µg/mL

GENTAMICIN
MIC (Escherichia coli [1]): 0.25 µg/mL | MIC (Escherichia coli [7]): 0.25 µg/mL | MIC (Escherichia coli [8]): 0.25 µg/mL

From ChEMBL document CHEMBL1671710, “Different classes of antibiotics differentially influence shiga toxin production” (2010)
